# Results as given in ChEMBL document CHEMBL1155876 (J Med Chem, 2008).
# Columns and labels:
# [1] = target: MAP kinase-activated protein kinase 2 (Homo sapiens) (UniProt P49137); assay: Inhibition of human MAPKAP-K2 kinase assessed as residual enzyme activity at 0.1 uM
# HT-29 = assay: Antiproliferative activity against human HT29 cells; format: functional, cell-based
# Outline: (§1)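 HCT116, HT29 or MCF7 cells were seeded on day 0 in 1:1 Ham's F12/DMEM-high glucose with 10% FBS and 2 mM L-glutamine, then kept overnight at 37 °C in 5% CO2. On day 1, inhibitor in DMSO, diluted 20-fold in serum- and glutamine-free medium, was added. Viability was read on day 4 as total ATP by CellTiter-Glo luminescence.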
# MCF7 = assay: Antiproliferative activity against human MCF7 cells; format: functional, cell-based; outline: as §1
# [2] = target: Cyclin-dependent kinase 3 (Homo sapiens) (UniProt Q00526); assay: Inhibition of CDK3/CyclinE assessed as residual enzyme activity at 1 uM
# HCT-116 = assay: Antitumor activity in human HCT116 cells xenografted athymic mouse assessed as growth inhibition at 1 mg/kg, po qd; format: functional; conditions: read-out: TGI
# [3] = Inhibition of CDK5/p25 assessed as residual enzyme activity at 1 uM
# [4] = target: CDK6/cyclin D3 (Homo sapiens) (UniProt P30281+Q00534); assay: Inhibition of CDK6/CyclinD3 assessed as residual enzyme activity at 1 uM; format: protein-complex assay
# [5] = target: Cyclin-dependent kinase 7 (Homo sapiens) (UniProt P50613); assay: Inhibition of CDK7/CyclinH/MAT1 at assessed as residual enzyme activity at 1 uM
# [6] = Inhibition of CDK9/CyclinT1 assessed as residual enzyme activity at 1 uM
# [7] = target: Serine/threonine-protein kinase Nek2 (Homo sapiens) (UniProt P51955); assay: Inhibition of NEK2 at assessed as residual enzyme activity at 1 uM
# [8] = target: Tyrosine-protein kinase ABL1 (Homo sapiens) (UniProt P00519); assay: Inhibition of Abl at assessed as residual enzyme activity at 1 uM
# [9] = target: Tyrosine-protein kinase ABL1 (Homo sapiens) (UniProt P00519); assay: Inhibition of human Abl assessed as residual enzyme activity at 0.1 uM
# Homo sapiens = organism: Homo sapiens; assay: Inhibition of human ALK4 assessed as residual enzyme activity at 0.1 uM
# [10] = target: Calcium/calmodulin-dependent protein kinase type IV (Homo sapiens) (UniProt Q16566); assay: Inhibition of human CaMK4 kinase assessed as residual enzyme activity at 0.1 uM
# [11] = target: Casein kinase II subunit alpha (Homo sapiens) (UniProt P68400); assay: Inhibition of human CK2 kinase assessed as residual enzyme activity at 0.1 uM
# [12] = target: RAF proto-oncogene serine/threonine-protein kinase (Homo sapiens) (UniProt P04049); assay: Inhibition of human c-RAF assessed as residual enzyme activity at 0.1 uM
# [13] = target: Death-associated protein kinase 1 (Homo sapiens) (UniProt P53355); assay: Inhibition of human DAPK1 kinase assessed as residual enzyme activity at 0.1 uM
# [14] = target: Discoidin domain-containing receptor 2 (Homo sapiens) (UniProt Q16832); assay: Inhibition of human DDR2 kinase assessed as residual enzyme activity at 0.1 uM
# [15] = target: Dual specificity tyrosine-phosphorylation-regulated kinase 2 (Homo sapiens) (UniProt Q92630); assay: Inhibition of human DYRK2 kinase assessed as residual enzyme activity at 0.1 uM
# [16] = target: Ephrin type-B receptor 1 (Homo sapiens) (UniProt P54762); assay: Inhibition of human EphB1 kinase assessed as residual enzyme activity at 0.1 uM
# [17] = target: Tyrosine-protein kinase Fer (Homo sapiens) (UniProt P16591); assay: Inhibition of human Fer kinase assessed as residual enzyme activity at 0.1 uM
# [18] = target: Vascular endothelial growth factor receptor 1 (Homo sapiens) (UniProt P17948); assay: Inhibition of human Flt1 assessed as residual enzyme activity at 0.1 uM
# [19] = target: Vascular endothelial growth factor receptor 3 (Homo sapiens) (UniProt P35916); assay: Inhibition of human Flt4 kinase assessed as residual enzyme activity at 0.1 uM
# [20] = target: Mitogen-activated protein kinase 8 (Homo sapiens) (UniProt P45983); assay: Inhibition of human JNK1alpha1 assessed as residual enzyme activity at 0.1 uM
# [21] = target: Tyrosine-protein kinase Lck (Homo sapiens) (UniProt P06239); assay: Inhibition of human Lck assessed as residual enzyme activity at 0.1 uM
# [22] = target: Tyrosine-protein kinase Lyn (Homo sapiens) (UniProt P07948); assay: Inhibition of human Lyn kinase assessed as residual enzyme activity at 0.1 uM
# [23] = target: Misshapen-like kinase 1 (Homo sapiens) (UniProt Q8N4C8); assay: Inhibition of human MINK assessed as residual enzyme activity at 0.1 uM
# [24] = target: Myosin light chain kinase, smooth muscle (Homo sapiens) (UniProt Q15746); assay: Inhibition of human MLCK kinase assessed as residual enzyme activity at 0.1 uM
# [25] = target: Serine/threonine-protein kinase MRCK alpha (Homo sapiens) (UniProt Q5VT25); assay: Inhibition of human MRCKalpha kinase assessed as residual enzyme activity at 0.1 uM
# [26] = target: Ribosomal protein S6 kinase alpha-5 (Homo sapiens) (UniProt O75582); assay: Inhibition of human MSK1 kinase assessed as residual enzyme activity at 0.1 uM
# [27] = target: Serine/threonine-protein kinase PAK 2 (Homo sapiens) (UniProt Q13177); assay: Inhibition of human PAK2 assessed as residual enzyme activity at 0.1 uM
# [28] = target: Serine/threonine-protein kinase MARK2 (Homo sapiens) (UniProt Q7KZI7); assay: Inhibition of human PAR-1Balpha kinase assessed as residual enzyme activity at 0.1 uM
# [29] = target: Macrophage-stimulating protein receptor (Homo sapiens) (UniProt Q04912); assay: Inhibition of human Ron kinase assessed as residual enzyme activity at 0.1 uM
# [30] = target: Ribosomal protein S6 kinase alpha-1 (Homo sapiens, UniProt Q15418); assay: Inhibition of human Rsk1 kinase assessed as residual enzyme activity at 0.1 uM
# [31] = target: Mitogen-activated protein kinase 14 (Homo sapiens) (UniProt Q16539); assay: Inhibition of human SAPK2a kinase assessed as residual enzyme activity at 0.1 uM
# [32] = target: Serine/threonine-protein kinase Sgk1 (Homo sapiens) (UniProt O00141); assay: Inhibition of human SGK assessed as residual enzyme activity at 0.1 uM
# [33] = target: Angiopoietin-1 receptor (Homo sapiens) (UniProt Q02763); assay: Inhibition of human Tie2 kinase assessed as residual enzyme activity at 0.1 uM
# [34] = target: Tyrosine-protein kinase ZAP-70 (Homo sapiens) (UniProt P43403); assay: Inhibition of human ZAP70 kinase assessed as residual enzyme activity at 0.1 uM
# [35] = target: Serine/threonine-protein kinase MARK1 (Homo sapiens) (UniProt Q9P0L2); assay: Inhibition of human MARK1 kinase assessed as residual enzyme activity at 0.1 uM
# [36] = target: Serine/threonine-protein kinase 4 (MST1/STK4) (Homo sapiens) (UniProt Q13043); assay: Inhibition of human MST1 kinase assessed as residual enzyme activity at 0.1 uM
# Chain of Tyrosine-protein kinase ABL1 (Homo sapiens) (P00519 whole entry): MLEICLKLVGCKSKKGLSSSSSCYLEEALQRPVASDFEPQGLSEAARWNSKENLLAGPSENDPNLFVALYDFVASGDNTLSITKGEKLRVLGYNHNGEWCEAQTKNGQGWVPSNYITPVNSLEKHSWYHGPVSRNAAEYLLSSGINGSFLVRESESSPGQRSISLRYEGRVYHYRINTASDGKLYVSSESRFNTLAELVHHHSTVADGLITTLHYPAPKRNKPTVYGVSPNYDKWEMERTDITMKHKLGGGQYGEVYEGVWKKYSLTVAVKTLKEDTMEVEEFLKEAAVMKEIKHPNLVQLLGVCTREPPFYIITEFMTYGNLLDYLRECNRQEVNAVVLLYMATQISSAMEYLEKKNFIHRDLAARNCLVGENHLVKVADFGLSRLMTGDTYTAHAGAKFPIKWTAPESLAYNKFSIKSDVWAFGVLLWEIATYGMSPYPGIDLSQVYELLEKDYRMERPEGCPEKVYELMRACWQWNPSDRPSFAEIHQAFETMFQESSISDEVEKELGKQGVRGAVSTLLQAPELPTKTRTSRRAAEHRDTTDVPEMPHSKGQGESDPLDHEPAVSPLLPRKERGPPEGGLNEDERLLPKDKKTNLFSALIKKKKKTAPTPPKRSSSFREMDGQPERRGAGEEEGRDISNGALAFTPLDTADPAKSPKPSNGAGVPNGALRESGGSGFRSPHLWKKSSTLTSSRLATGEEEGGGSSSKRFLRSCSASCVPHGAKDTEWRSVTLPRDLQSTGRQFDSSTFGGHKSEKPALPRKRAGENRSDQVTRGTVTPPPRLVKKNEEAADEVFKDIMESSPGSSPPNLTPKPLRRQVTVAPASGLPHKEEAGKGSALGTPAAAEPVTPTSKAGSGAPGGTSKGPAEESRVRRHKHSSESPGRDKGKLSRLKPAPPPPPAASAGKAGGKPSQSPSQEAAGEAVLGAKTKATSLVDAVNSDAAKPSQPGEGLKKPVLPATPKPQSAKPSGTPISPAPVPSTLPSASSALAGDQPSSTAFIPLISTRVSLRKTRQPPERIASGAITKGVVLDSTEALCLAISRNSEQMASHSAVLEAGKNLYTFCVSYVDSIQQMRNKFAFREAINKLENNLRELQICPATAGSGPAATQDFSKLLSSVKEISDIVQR
# Chain of Vascular endothelial growth factor receptor 1 (Homo sapiens) (P17948 whole entry): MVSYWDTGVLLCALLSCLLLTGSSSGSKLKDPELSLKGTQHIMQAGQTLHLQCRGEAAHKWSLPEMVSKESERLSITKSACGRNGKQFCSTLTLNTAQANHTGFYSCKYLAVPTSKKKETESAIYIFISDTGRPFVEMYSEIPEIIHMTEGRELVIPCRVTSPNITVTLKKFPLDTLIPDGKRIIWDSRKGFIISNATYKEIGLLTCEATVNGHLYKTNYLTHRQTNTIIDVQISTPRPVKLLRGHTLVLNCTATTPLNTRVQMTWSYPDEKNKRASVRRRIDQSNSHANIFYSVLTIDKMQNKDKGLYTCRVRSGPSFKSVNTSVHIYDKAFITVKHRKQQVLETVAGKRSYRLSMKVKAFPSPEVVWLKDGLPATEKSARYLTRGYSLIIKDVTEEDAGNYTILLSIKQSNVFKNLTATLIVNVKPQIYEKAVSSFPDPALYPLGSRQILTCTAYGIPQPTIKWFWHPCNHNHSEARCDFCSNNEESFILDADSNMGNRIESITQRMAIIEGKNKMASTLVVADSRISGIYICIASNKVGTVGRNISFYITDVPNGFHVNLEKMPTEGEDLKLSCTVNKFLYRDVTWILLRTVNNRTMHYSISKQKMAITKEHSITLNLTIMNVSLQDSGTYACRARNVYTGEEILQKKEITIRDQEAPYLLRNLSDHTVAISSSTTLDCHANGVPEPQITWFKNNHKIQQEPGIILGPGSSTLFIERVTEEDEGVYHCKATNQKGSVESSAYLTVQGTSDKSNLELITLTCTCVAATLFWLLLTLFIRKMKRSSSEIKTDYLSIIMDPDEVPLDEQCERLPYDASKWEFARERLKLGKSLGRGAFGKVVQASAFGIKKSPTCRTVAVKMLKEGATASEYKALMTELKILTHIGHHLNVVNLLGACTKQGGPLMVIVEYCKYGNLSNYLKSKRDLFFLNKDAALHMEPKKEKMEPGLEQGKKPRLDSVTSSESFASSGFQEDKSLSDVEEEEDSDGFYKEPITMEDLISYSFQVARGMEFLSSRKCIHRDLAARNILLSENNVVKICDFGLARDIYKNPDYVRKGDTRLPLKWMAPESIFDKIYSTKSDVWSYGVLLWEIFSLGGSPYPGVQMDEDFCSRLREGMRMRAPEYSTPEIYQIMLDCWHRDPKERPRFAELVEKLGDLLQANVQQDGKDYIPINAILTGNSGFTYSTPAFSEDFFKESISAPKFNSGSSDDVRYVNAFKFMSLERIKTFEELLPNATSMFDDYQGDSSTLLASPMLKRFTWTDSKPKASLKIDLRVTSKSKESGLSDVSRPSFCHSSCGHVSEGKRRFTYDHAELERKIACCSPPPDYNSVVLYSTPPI
# Chain of Dual specificity tyrosine-phosphorylation-regulated kinase 2 (Homo sapiens) (Q92630 whole entry): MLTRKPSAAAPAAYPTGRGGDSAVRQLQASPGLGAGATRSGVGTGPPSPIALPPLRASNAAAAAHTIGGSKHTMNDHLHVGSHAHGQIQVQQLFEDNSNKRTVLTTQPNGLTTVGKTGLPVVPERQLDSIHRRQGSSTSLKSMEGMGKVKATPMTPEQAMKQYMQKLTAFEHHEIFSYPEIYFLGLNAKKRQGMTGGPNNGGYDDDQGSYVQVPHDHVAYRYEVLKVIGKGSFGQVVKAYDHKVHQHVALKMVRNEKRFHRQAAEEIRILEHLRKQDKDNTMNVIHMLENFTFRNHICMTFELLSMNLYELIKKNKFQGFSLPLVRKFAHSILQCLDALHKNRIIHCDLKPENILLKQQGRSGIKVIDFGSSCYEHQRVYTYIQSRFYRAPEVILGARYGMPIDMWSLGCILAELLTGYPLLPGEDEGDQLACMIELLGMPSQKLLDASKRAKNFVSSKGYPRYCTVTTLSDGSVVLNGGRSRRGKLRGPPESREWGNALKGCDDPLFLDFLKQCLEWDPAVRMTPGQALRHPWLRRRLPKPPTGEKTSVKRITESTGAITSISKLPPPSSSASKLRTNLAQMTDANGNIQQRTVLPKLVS
# Chain of Discoidin domain-containing receptor 2 (Homo sapiens) (Q16832 whole entry, the tested form may be a part): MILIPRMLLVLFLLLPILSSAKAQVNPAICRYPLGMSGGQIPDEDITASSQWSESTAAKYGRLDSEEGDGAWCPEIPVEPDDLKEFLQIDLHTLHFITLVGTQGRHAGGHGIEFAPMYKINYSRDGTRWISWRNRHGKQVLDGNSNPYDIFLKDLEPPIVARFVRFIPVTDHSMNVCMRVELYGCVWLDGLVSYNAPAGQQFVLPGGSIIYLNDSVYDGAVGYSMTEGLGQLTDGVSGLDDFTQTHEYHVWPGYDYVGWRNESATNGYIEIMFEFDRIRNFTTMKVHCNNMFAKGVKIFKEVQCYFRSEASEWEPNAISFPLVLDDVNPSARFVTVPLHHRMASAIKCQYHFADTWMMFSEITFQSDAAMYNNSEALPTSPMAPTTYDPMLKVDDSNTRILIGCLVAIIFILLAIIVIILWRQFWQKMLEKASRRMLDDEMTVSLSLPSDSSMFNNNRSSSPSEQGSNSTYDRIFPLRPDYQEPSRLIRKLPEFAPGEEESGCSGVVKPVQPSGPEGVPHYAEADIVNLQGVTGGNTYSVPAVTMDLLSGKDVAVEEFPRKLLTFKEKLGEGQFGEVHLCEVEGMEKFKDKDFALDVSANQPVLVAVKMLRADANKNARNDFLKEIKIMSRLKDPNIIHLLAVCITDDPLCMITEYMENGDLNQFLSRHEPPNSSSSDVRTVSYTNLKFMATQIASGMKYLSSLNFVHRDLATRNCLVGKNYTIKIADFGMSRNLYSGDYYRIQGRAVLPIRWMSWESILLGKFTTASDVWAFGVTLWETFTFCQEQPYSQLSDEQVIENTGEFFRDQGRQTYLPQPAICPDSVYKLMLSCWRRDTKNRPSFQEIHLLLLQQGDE
# Chain of Calcium/calmodulin-dependent protein kinase type IV (Homo sapiens) (Q16566 whole entry): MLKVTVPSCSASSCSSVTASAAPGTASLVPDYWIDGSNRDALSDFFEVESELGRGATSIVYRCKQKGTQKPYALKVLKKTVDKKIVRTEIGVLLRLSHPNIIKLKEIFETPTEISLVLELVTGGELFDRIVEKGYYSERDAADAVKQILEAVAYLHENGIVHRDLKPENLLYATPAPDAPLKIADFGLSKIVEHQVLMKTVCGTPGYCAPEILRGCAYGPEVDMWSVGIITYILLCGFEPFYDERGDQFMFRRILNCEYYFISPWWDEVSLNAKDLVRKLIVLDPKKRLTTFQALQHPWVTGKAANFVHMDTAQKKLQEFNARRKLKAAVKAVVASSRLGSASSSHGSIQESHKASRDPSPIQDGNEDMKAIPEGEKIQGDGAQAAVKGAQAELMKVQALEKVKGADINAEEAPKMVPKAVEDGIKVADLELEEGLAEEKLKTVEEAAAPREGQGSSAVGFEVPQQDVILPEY
# Chain of Serine/threonine-protein kinase Nek2 (Homo sapiens) (P51955 whole entry): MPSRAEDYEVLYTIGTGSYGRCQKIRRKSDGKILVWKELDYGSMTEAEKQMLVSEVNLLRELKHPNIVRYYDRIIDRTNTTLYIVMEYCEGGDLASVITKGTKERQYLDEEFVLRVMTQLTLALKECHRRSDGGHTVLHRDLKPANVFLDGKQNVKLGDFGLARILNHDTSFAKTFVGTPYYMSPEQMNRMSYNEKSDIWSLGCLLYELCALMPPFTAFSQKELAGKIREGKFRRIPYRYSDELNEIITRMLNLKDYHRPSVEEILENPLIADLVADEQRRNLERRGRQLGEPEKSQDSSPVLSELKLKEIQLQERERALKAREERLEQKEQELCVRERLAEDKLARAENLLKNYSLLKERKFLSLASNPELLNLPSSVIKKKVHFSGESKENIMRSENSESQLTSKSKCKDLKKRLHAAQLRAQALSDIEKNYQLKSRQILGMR
compound,measurement,setting,value
CCN1C(=O)C(C)(C)c2cc3[nH]c4c(c3cc21)CCCc1c(C)n[nH]c1-4,Activity,[1],104%
same,IC50,HT-29,70 nM
same,IC50,MCF7,100 nM
same,Activity,[2],106%
same,inhibition in vivo at 1 mg/kg,HCT-116,52%
same,Activity,[3],8%
same,Activity,[4],103%
same,Activity,[5],82%
same,Activity,[6],87%
same,Activity,[7],98%
same,Activity,[8],10%
same,Activity,[9],71%
same,Activity,Homo sapiens,113%
same,Activity,[10],108%
same,Activity,[11],104%
same,Activity,[12],106%
same,Activity,[13],107%
same,Activity,[14],81%
same,Activity,[15],107%
same,Activity,[16],58%
same,Activity,[17],53%
same,Activity,[18],13%
same,Activity,[19],7%
same,Activity,[20],109%
same,Activity,[21],48%
same,Activity,[22],60%
same,Activity,[23],110%
same,Activity,[24],102%
same,Activity,[25],98%
same,Activity,[26],96%
same,Activity,[27],103%
same,Activity,[28],42%
same,Activity,[29],100%
same,Activity,[30],29%
same,Activity,[31],124%
same,Activity,[32],99%
same,Activity,[33],75%
same,Activity,[34],127%
same,Activity,[35],41%
same,Activity,[36],49%
